According to ChEMBL document CHEMBL3271959, “Comparative stereochemistry in the aziridine ring openings of N-methylmitomycin A and 7-methoxy-1,2-(N-methylaziridino)mitosene” (J Med Chem, 1977):
The source made the active and inactive calls. No cut-off for these calls is given here.

Assays:
[1] = tested on: Enterobacteria phage lambda; experiment: Induction of lambda phage lytic activity in Escherichia coli W1709(lambda) assessed as ratio of plaques in treated culture to control at 0.05 ug/ml preincubated for 90 mins followed by heart infusion broth and glucose addition measured after 120 mins; format: functional
[2] = tested on: Enterobacteria phage lambda; experiment: Induction of lambda phage lytic activity in Escherichia coli W1709(lambda) assessed as ratio of plaques in treated culture to control at 0.0125 ug/ml preincubated for 90 mins followed by heart infusion broth and glucose addition measured after 120 mins; format: functional
[3] = tested on: Enterobacteria phage lambda; experiment: Induction of lambda phage lytic activity in Escherichia coli W1709(lambda) assessed as ratio of plaques in treated culture to control at 0.003 ug/ml preincubated for 90 mins followed by heart infusion broth and glucose addition measured after 120 mins; format: functional
[4] = tested on: Enterobacteria phage lambda; experiment: Induction of lambda phage lytic activity in Escherichia coli W1709(lambda) assessed as ratio of plaques in treated culture to control at 0.8 ug/ml preincubated for 90 mins followed by heart infusion broth and glucose addition measured after 120 mins; format: functional
[5] = tested on: Escherichia coli; experiment: Toxicity in Escherichia coli W1709(lambda) at 3.1 ug/ml; format: organism-based; conditions: in vivo
[6] = tested on: Enterobacteria phage lambda; experiment: Induction of lambda phage lytic activity in Escherichia coli W1709(lambda) assessed as ratio of plaques in treated culture to control at 3.1 ug/ml preincubated for 90 mins followed by heart infusion broth and glucose addition measured after 120 mins; format: functional
[7] = tested on: Enterobacteria phage lambda; experiment: Induction of lambda phage lytic activity in Escherichia coli W1709(lambda) assessed as ratio of plaques in treated culture to control at 0.2 ug/ml preincubated for 90 mins followed by heart infusion broth and glucose addition measured after 120 mins; format: functional
[8] = tested on: P388; experiment: Antitumor activity against mouse P388 cells allografted in CDF1 mouse assessed as effect on median survival time at 0.2 mg/kg/day administered qd on day 1 and 5 relative to control; format: functional
Method in brief: (§1)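 Male CDF1 mice were implanted intraperitoneally with 10^6 P388 ascites cells. Treatment was given once daily on days 1 and 5 only. Groups were six mice each. Median survival time was taken for each group.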

[9] = tested on: P388; experiment: Antitumor activity against mouse P388 cells allografted in CDF1 mouse assessed as mouse survival at 3.2 mg/kg/day administered qd on day 1 and 5 measured on day 30; format: functional, organism-based; method in brief: as §1
[10] = tested on: P388; experiment: Antitumor activity against mouse P388 cells allografted in CDF1 mouse assessed as mouse survival at 3.2 mg/kg/day administered qd on day 1 and 5 measured on day 5; format: functional, organism-based; method in brief: as §1
[11] = tested on: P388; experiment: Antitumor activity against mouse P388 cells allografted in CDF1 mouse assessed as mouse survival at 1.6 mg/kg/day administered qd on day 1 and 5 measured on day 30; format: functional, organism-based; method in brief: as §1
[12] = tested on: P388; experiment: Antitumor activity against mouse P388 cells allografted in CDF1 mouse assessed as mouse survival at 0.2 mg/kg/day administered qd on day 1 and 5 measured on day 30; format: functional, organism-based; method in brief: as §1
[13] = tested on: Mus musculus; experiment: Toxicity in CDF1 mouse allografted with mouse P388 cells assessed as change in weight at 3.2 mg/kg/day administered qd on day 1 and 5 (reference value: 3.4 g); format: organism-based; conditions: in vivo; method in brief: as §1
[14] = tested on: Mus musculus; experiment: Toxicity in CDF1 mouse allografted with mouse P388 cells assessed as change in weight at 0.4 mg/kg/day administered qd on day 1 and 5 (reference value: 3.4 g); format: organism-based; conditions: in vivo; method in brief: as §1
[15] = tested on: P388; experiment: Antitumor activity against mouse P388 cells allografted in CDF1 mouse assessed as effect on median survival time at 0.1 mg/kg/day administered qd on day 1 and 5 relative to control; format: functional; method in brief: as §1
[16] = tested on: P388; experiment: Antitumor activity against mouse P388 cells allografted in CDF1 mouse assessed as mouse survival at 0.1 mg/kg/day administered qd on day 1 and 5 measured on day 5; format: functional, organism-based; method in brief: as §1
[17] = tested on: P388; experiment: Antitumor activity against mouse P388 cells allografted in CDF1 mouse assessed as mouse survival at 1.6 mg/kg/day administered qd on day 1 and 5 measured on day 5; format: functional, organism-based; method in brief: as §1
[18] = tested on: P388; experiment: Antitumor activity against mouse P388 cells allografted in CDF1 mouse assessed as effect on median survival time at 0.4 mg/kg/day administered qd on day 1 and 5 relative to control; format: functional; method in brief: as §1
[19] = tested on: Mus musculus; experiment: Toxicity in CDF1 mouse allografted with mouse P388 cells assessed as change in weight at 0.2 mg/kg/day administered qd on day 1 and 5 (reference value: 3.4 g); format: organism-based; conditions: in vivo; method in brief: as §1
[20] = tested on: Mus musculus; experiment: Toxicity in CDF1 mouse allografted with mouse P388 cells assessed as change in weight at 0.1 mg/kg/day administered qd on day 1 and 5 (reference value: 3.4 g); format: organism-based; conditions: in vivo; method in brief: as §1
[21] = tested on: Escherichia coli; experiment: Toxicity in Escherichia coli W1709(lambda) at 0.05 ug/ml; format: organism-based; conditions: in vivo
[22] = tested on: P388; experiment: Antitumor activity against mouse P388 cells allografted in CDF1 mouse assessed as mouse survival at 0.8 mg/kg/day administered qd on day 1 and 5 measured on day 30; format: functional, organism-based; method in brief: as §1
[23] = tested on: Mus musculus; experiment: Toxicity in CDF1 mouse allografted with mouse P388 cells assessed as change in weight at 0.8 mg/kg/day administered qd on day 1 and 5 (reference value: 3.4 g); format: organism-based; conditions: in vivo; method in brief: as §1
[24] = tested on: P388; experiment: Antitumor activity against mouse P388 cells allografted in CDF1 mouse assessed as mouse survival at 0.1 mg/kg/day administered qd on day 1 and 5 measured on day 30; format: functional, organism-based; method in brief: as §1
[25] = tested on: Mus musculus; experiment: Toxicity in CDF1 mouse allografted with mouse P388 cells assessed as change in weight at 1.6 mg/kg/day administered qd on day 1 and 5 (reference value: 3.4 g); format: organism-based; conditions: in vivo; method in brief: as §1
[26] = tested on: P388; experiment: Antitumor activity against mouse P388 cells allografted in CDF1 mouse assessed as effect on median survival time at 0.8 mg/kg/day administered qd on day 1 and 5 relative to control; format: functional; method in brief: as §1
[27] = tested on: P388; experiment: Antitumor activity against mouse P388 cells allografted in CDF1 mouse assessed as mouse survival at 0.2 mg/kg/day administered qd on day 1 and 5 measured on day 5; format: functional, organism-based; method in brief: as §1
[28] = tested on: P388; experiment: Antitumor activity against mouse P388 cells allografted in CDF1 mouse assessed as mouse survival at 0.4 mg/kg/day administered qd on day 1 and 5 measured on day 30; format: functional, organism-based; method in brief: as §1
[29] = tested on: P388; experiment: Antitumor activity against mouse P388 cells allografted in CDF1 mouse assessed as effect on median survival time at 3.2 mg/kg/day administered qd on day 1 and 5 relative to control; format: functional; method in brief: as §1
[30] = tested on: Escherichia coli; experiment: Toxicity in Escherichia coli W1709(lambda) at 0.0125 ug/ml; format: organism-based; conditions: in vivo
[31] = tested on: P388; experiment: Antitumor activity against mouse P388 cells allografted in CDF1 mouse assessed as mouse survival at 0.8 mg/kg/day administered qd on day 1 and 5 measured on day 5; format: functional, organism-based; method in brief: as §1
[32] = tested on: P388; experiment: Antitumor activity against mouse P388 cells allografted in CDF1 mouse assessed as mouse survival at 0.4 mg/kg/day administered qd on day 1 and 5 measured on day 5; format: functional, organism-based; method in brief: as §1
[33] = tested on: P388; experiment: Antitumor activity against mouse P388 cells allografted in CDF1 mouse assessed as effect on median survival time at 1.6 mg/kg/day administered qd on day 1 and 5 relative to control; format: functional; method in brief: as §1
[34] = tested on: Escherichia coli; experiment: Toxicity in Escherichia coli W1709(lambda) at 0.2 ug/ml; format: organism-based; conditions: in vivo
Method in brief: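 Screened for induction of lytic activity by lambda-bacteriophage lysogenic in Escherichia coli, at 3.1, 0.8, 0.2, 0.05, 0.0125 and 0.003 ug/mL. The read-out was the ratio of plaques induced by the test compound to plaques in an untreated control. Wells where the compound was toxic to the culture were scored "T" instead of a ratio.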

[35] = tested on: P388; experiment: Antitumor activity against mouse P388 cells allografted in CDF1 mouse assessed as mouse survival at 6.4 mg/kg/day administered qd on day 1 and 5 measured on day 30; format: functional, organism-based; method in brief: as §1
[36] = tested on: P388; experiment: Antitumor activity against mouse P388 cells allografted in CDF1 mouse assessed as effect on median survival time at 6.4 mg/kg/day administered qd on day 1 and 5 relative to control; format: functional; method in brief: as §1
[37] = tested on: P388; experiment: Antitumor activity against mouse P388 cells allografted in CDF1 mouse assessed as mouse survival at 6.4 mg/kg/day administered qd on day 1 and 5 measured on day 5; format: functional, organism-based; method in brief: as §1
[38] = tested on: Mus musculus; experiment: Toxicity in CDF1 mouse allografted with mouse P388 cells assessed as change in weight at 6.4 mg/kg/day administered qd on day 1 and 5 (reference value: 3.4 g); format: organism-based; conditions: in vivo; method in brief: as §1
[39] = tested on: Escherichia coli; experiment: Toxicity in Escherichia coli W1709(lambda) at 0.8 ug/ml; format: organism-based; conditions: in vivo

SMILES	T/C [1]	T/C [2]	T/C [3]	T/C [4]	T/C [6]	T/C [8] [%]	Activity [10]	Activity [11]	Activity [12]	Activity [13] [g]	Activity [14] [g]	Activity [17]	T/C [18] [%]	Activity [19] [g]	Activity [23] [g]	Activity [25] [g]	T/C [26] [%]	Activity [27]	Activity [28]	T/C [29] [%]	other results
COC1=C(C)C(=O)c2c(c(COC(N)=O)c3n2C[C@H]2[C@@H]3N2C)C1=O (some centres not stated)	3.4	3	0.8	38.8	35.4	–	–	–	–	–	–	–	–	–	–	–	–	–	–	–	Activity [5]: Toxic
COC1=C(C)C(=O)c2c(c(COC(N)=O)c3n2CCC3O)C1=O (racemic)	–	–	–	2.9	6.9	–	–	–	–	–	–	–	–	–	–	–	–	–	–	–	–
CN[C@@H]1Cn2c3c(c(COC(N)=O)c2[C@@H]1O)C(=O)C(OC)=C(C)C3=O (relative stereo)	–	–	–	4.4	22.4	–	–	–	–	–	–	–	–	–	–	–	–	–	–	–	T/C [7]: 2; Activity [5]: Toxic
CN[C@@H]1Cn2c3c(c(COC(N)=O)c2[C@H]1O)C(=O)C(OC)=C(C)C3=O (relative stereo)	–	–	–	2.4	7	–	–	–	–	–	–	–	–	–	–	–	–	–	–	–	–
COC1=C(C)C(=O)C2=C(C1=O)[C@@H](COC(N)=O)[C@@]1(OC)[C@H]3N[C@H]3CN21 [MITOMYCIN A]	–	31.1	7.4	–	–	130	Active	inactive	inactive	-2.1	-0.4	Active	140	0.1	-2.6	-3.1	155	Active	inactive	180	Activity [9]: inactive; T/C [15]: 120%; Activity [16]: Active; Activity [20]: 0.3 g; Activity [21]: Toxic; Activity [22]: inactive; Activity [24]: inactive; Activity [30]: Toxic; Activity [31]: Active; Activity [32]: Active; T/C [33]: 165%
CO[C@@]12[C@H](COC(N)=O)C3=C(C(=O)C(C)=C(N)C3=O)N1C[C@@H]1N[C@@H]12 [MITOMYCIN]	17.6	6.6	2.7	–	–	125	Active	inactive	inactive	-2.3	0	Active	130	0.3	-0.8	0.1	175	Active	inactive	270	Activity [34]: Toxic; T/C [15]: 120%; Activity [16]: Active; Activity [20]: 0 g; Activity [21]: Toxic; Activity [24]: inactive; Activity [31]: Active; Activity [32]: Active; T/C [33]: 175%
COC1=C(C)C(=O)C2=C(C1=O)[C@@H](COC(N)=O)[C@@]1(OC)[C@@H]3[C@H](CN21)N3C (some centres not stated) [N-METHYL-MITOMYCIN A]	8.2	3.7	1.8	–	–	115	Active	inactive	inactive	-3.1	0.9	Active	130	0.3	-0.3	-1.6	145	Active	inactive	180	Activity [35]: inactive; T/C [36]: 165%; Activity [37]: Active; T/C [7]: 21.2; Activity [38]: -2.4 g; Activity [39]: Toxic; Activity [22]: inactive; Activity [31]: Active; Activity [32]: Active; T/C [33]: 145%
